Experimental data from different studies.
Target: Atypical kinase COQ8A, mitochondrial (COQ8A, Homo sapiens, UniProt Q8NI60)

SMILES | read-out | technique | concentration | remaining binding
CCN1CCN(Cc2ccc(C(=O)Nc3ccc(C)c(Oc4ccc5c(c4)CC(=O)N5)c3)cc2C(F)(F)F)CC1 | binding | competition with immobilised ligand | 1 µM | 92%
CS(=O)(=O)c1cc(C2(NC(=O)c3cncc4c3cnn4-c3ccc(F)cc3)CC2)ccn1 | cell-free assay | competition with immobilised ligand | 1 µM | 100%
N[C@@H]1CCN(c2nccc(-c3cnn4ncccc34)n2)C1 | binding |  | 1 µM | 100%
CNCc1ccccc1-c1csc([C@H](C)Nc2nc(C)nc3cc(OC)c(OC)cc23)c1 | cell-free assay | competition with immobilised ligand | 1 µM | 91%
F[C@@H]1CCN(c2nccc(-c3cnn4ncccc34)n2)C1 | binding |  | 1 µM | 100%
C[C@@H]1CN(c2ccc3ncc(-c4ccc5[nH]nc(C6CC6)c5c4)n3n2)C[C@H](C)O1 | binding | competition with immobilised ligand | 0.5 µM | 100%
O=C(Nc1c[nH]nc1C(=O)NC1CCNCC1)c1cc(F)cc(F)c1 | binding | competition with immobilised ligand | 1 µM | 100%
C[C@@H](c1ccc(-n2cnc3c(N)ncnc32)cc1)N1CCc2nn(C)c(Cc3ccccc3)c2C1=O | binding | competition with immobilised ligand | 0.1 µM | 84%
CC1CCCN1c1nccc(-c2cnn3ncccc23)n1 (centres unmarked) | binding |  | 1 µM | 100%
NS(=O)(=O)c1cc(NC(=O)C2(c3ccccc3Cl)CC2)ccc1Oc1cccc(Cl)c1 | cell-free assay | competition with immobilised ligand | 1 µM | 100%
c1cnn2ncc(-c3ccnc(N4CCC45COC5)n3)c2c1 | binding |  | 1 µM | 100%
FC(F)(F)c1ccc2c(c1)nc(-c1cccnc1)n2C1CC1 | cell-free assay | competition with immobilised ligand | 1 µM | 100%
O=C(NCCCN1CCOCC1)c1ccc(Nc2nccc(-c3cc4ccccc4s3)n2)cc1 | binding | competition with immobilised ligand | 1 µM | 90%
CN(C)c1ncc(F)c(-c2cnn3ncccc23)n1 | binding |  | 1 µM | 96%
CNC(=O)[C@@H]1CC[C@@H](n2c(-c3ccc4cnccc4c3)nc3ccc(C(=O)NCc4cccc(C(N)=O)c4)cc32)C1 | binding | competition with immobilised ligand | 1 µM | 100%
Cc1nc(Cc2cccc(C(F)(F)F)c2)sc1-c1ccc(C(N)=O)nc1 | cell-free assay | competition with immobilised ligand | 1 µM | 62%
COc1ncc2cc3ccccc3nc2c1C#N | cell-free assay | competition with immobilised ligand | 5 µM | 96%
C[C@@H]1CCN(c2nccc(-c3cnn4ncccc34)n2)C1 | binding |  | 1 µM | 100%
CCC(=O)N[C@@H]1CC[C@H](C(=O)N(C)c2ccc(-c3nc4ccccc4o3)cc2)C1 | cell-free assay | competition with immobilised ligand | 1 µM | 99%
Cc1cnc(Nc2ccc(C(=O)N3CCC(N4CCCC4)CC3)cc2)nc1-c1cc2ccccc2s1 | binding | competition with immobilised ligand | 1 µM | 85%
Nc1ncc2c(n1)-c1c([nH]c3ccc(C#CC4CC4)cc13)CCCC2 | binding | competition with immobilised ligand | 1 µM | 96%
O=C(c1ccc(Nc2nccc(-c3cc4ccccc4s3)n2)cc1)N1CCC(N2CCCC2)CC1 | binding | competition with immobilised ligand | 1 µM | 88%
C[C@@H]1CN(c2cc(-c3nn(C)c4ccc(OC5(C)CC5)cc34)ncn2)C[C@H](C)O1 | cell-free assay | competition with immobilised ligand | 1 µM | 100%
